The nature of series [1]: Binding affinity to Xenopus laevis oocyte CNGA1/CNGB1 assessed as inhibition of 2 mM cGMP-induced currents at +50 mV potential at 5 uM by patch-clamp method. Particulars: read-out: Kd(app). The procedure, abridged: (§1)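 Rod CNGA1 plus CNGB1 cRNA (2:1; 33 ng plus 67 ng) co-injected into stage IV–V Xenopus oocytes, held at 16–18 °C. Inside-out excised patches recorded 3–7 days after injection. Channels were maximally activated with 2 mM cGMP, and compound was added. Steps ran from 0 to −50 and +50 mV. Currents with no cGMP were subtracted, and KD was fitted to a single-site block equation (mean ± SD).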

Series [2] in a line: Binding affinity to Xenopus laevis oocyte CNGA1/CNGB1 assessed as inhibition of 2 mM cGMP-induced currents at -50 mV potential at 5 uM by patch-clamp method. Particulars: read-out: Kd(app). Put shortly: as §1
Series [3] can be described thus: Drug degradation in 0.1 M phosphate buffer at pH 7.4 assessed as human butyrylcholinestase-mediated compound hydrolysis rate at 50 uM during first 1 min by spectrophotometric analysis. Particulars: pH 7.4, 1 min.
The species named for series [4] is Xenopus laevis. As to the kind of experiment: Inhibition of Xenopus laevis oocyte CNGA1/CNGB1 assessed as inhibition of cGMP-induced currents at +50 mV potential at 1 uM by patch-clamp method in presence of 100 uM cGMP. The procedure, abridged:
(§2)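 Heteromeric rod CNG channels from oocytes co-injected with CNGA1 and CNGB1 cRNA (33 ng:67 ng, 2:1), held at 16–18 °C and recorded 3–7 days later. Excised inside-out patches were stepped from 0 to −50 to +50 mV with sub-saturating cGMP (50 or 100 µM), with or without blocker. Currents without cGMP were subtracted and filtered at 300 Hz. Block was read at +50 mV.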

The species entered for series [5] is Xenopus laevis. In words: Inhibition of Xenopus laevis oocyte CNGA1/CNGB1 assessed as inhibition of currents at +50 mV potential at 2 uM by patch-clamp method in presence of 100 uM cGMP. Put shortly:
as §2

For series [6], the species on record is Xenopus laevis. In words: Inhibition of Xenopus laevis oocyte CNGA1/CNGB1 assessed as inhibition of cGMP-induced currents at +50 mV potential at 1 uM by patch-clamp method in presence of 50 uM cGMP. The procedure, abridged: as §2
Series [7] is filed under the species Xenopus laevis. In words: Inhibition of Xenopus laevis oocyte CNGA1/CNGB1 assessed as inhibition of currents at +50 mV potential at 2 uM by patch-clamp method in presence of 50 uM cGMP. Put shortly: as §2

Calls of active or inactive are those of the source. The rule behind the calls is not given here.

Consider `CCCCNc1ccc(C(=O)NCCN(C)C)cc1`, for which the figures for the Kd in series [1] and in series [2] were 4.4 µM and 28.6 µM, respectively. The Drug degradation in series [3] is 8.4 nmol/min/mg.
Consider `CCCCCCCCNc1ccc(C(=S)NCCN(C)C)cc1`, for which the figures for the Kd in series [1] and in series [2] were 0.7 µM and 1.8 µM, respectively.
The corresponding values for `CCCCNc1ccc(C(=S)NCCN(C)C)cc1` are 0.6 µM and 3.9 µM.
In the case of `CCCCCCCCNc1ccc(C(=O)OCCN(C)C)cc1`, the inhibition entry in the series filed under Xenopus laevis [4], in the series filed under Xenopus laevis [5], in the series listed under Xenopus laevis [6] and in the series filed under Xenopus laevis [7] was “Active” throughout. The Kd in series [1] came to 1 µM; in series [2] it was 2.4 µM. The Drug degradation in series [3] was found to be 213 nmol/min/mg.
For the compound `CCCCNc1ccc(C(=O)OCCN(C)C)cc1` [TETRACAINE], the inhibition entry in the series listed under Xenopus laevis [4], in the series filed under Xenopus laevis [5], in the series listed under Xenopus laevis [6] and in the series listed under Xenopus laevis [7] was “Active” throughout. Further, the Drug degradation in series [3] is on record as 132 nmol/min/mg.
For the compound `CCCCCCCCNc1ccc(C(=O)NCCN(C)C)cc1`, the Drug degradation in series [3] came to 1.2 nmol/min/mg.
